Records with an inconclusive call do not appear.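 Rule for the calls, unless noted: active = viability increase at or above a cutoff of the median across tested compounds plus 3 SD (cut at about 8.5% in these data, passing the limit was not always enough); inconclusive = some gains above the cutoff, reason not given; inactive = the rest.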
Legend:
[1] = S. cerevisiae growth inhibition in permissive medium (OD615), pilot counter-assay for S. cerevisiae lifespan shortening project, permissive growth control (AID 705;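 active = growth inhibition above 25% in both replicates, a cutoff set 3 SD above the mean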); settings: OD615, 24 h, at 10 µM, active compounds read high
How it was run: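 System: Engineered DeaD yeast | Buffer or medium: SC raffinose/galactose permissive medium | Incubation: Cells pre-grown 4 h, then 24 h compound exposure, 30 °C humidified | Measured by: Absorbance (optical density) at 615 nm | Read-out: Reduction in yeast growth (OD615)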

[2] = S. cerevisiae growth inhibition in restrictive medium, OD615, pilot screen, restrictive growth control, yeast lifespan reduction project (AID 706;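 active = growth inhibition above a set limit, 3 SD over mean compound inhibition, in both replicates, cut at about 43% in these data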;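 note: modified DeaD lifespan yeast strain shifted to restrictive glucose medium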); settings: OD615, 48 h, at 10 µM, active compounds read high
How it was run: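 Material: modified S. cerevisiae; Medium: glucose-based CSMM-D restrictive medium; Compound dosing: one concentration, 10 µM final, 0.25% DMSO; Incubation: 48 h compound exposure at 30 °C; Measured by: OD615.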

[3] = doxorubicin toxicity protection in MRP-1 cells – H69AR cells, CellTiter-Glo, duplicate, MRP-1 activator project, pilot screen (AID 807); settings: H69AR viability with doxorubicin, CellTiter-Glo luminescence; at 10 µM; active compounds read high;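 note: compound pretreatment 18-22 h then 72 h combined with doxorubicin; 0% = doxorubicin alone and 100% = vehicle without doxorubicin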
[4] = viability of HCT116 without oncogenic beta-catenin – human colon tumor cells, pilot screen (AID 823;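 active = cell viability at or below a set limit in both duplicate runs, the limit being the all-compound median minus 4 SD, cut at about 23% in these data, passing the limit was not always enough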;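 note: 0% = wells killed by 20 µM Hyamine and 100% = untreated DMSO cell wells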); settings: HCT116 beta-catenin knockout viability, CellTiter-Glo, 60 h; at 10 µM; active compounds read low
[5] = viability of PTEN-null HCT116 cells – cell-based, HCT116 clonal line, CellTiter-Glo, pilot screen (AID 824;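 active = viability at or below 27.92% in each of two runs, the all-compound median minus 4 SD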;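 note: 0% = 20 µM Hyamine control and 100% = vehicle cell control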); settings: HCT116 PTEN-deleted viability, 60 h, at 10 µM, active compounds read low
[6] = RAM pathway blockade in budding yeast – dse1pr::URA3 reporter, 5-FOA selection, pilot screen (AID 869;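 active = inhibition over a set limit, the all-compound mean plus 3 SD, in both replicate runs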;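 note: 0% = DMSO wells with no growth and 100% = 10 µM 1-NA-PP1 with full growth; RAM network block rescues cells from 5-FOA so hits raise OD615 growth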); settings: S. cerevisiae dse1pr::URA3 5-FOA growth, OD615, 2 d; at 10 µM; active compounds read high; strain carries analog-sensitive mutant Cbk1 kinase
[7] = RAM signaling pathway blockade in yeast – S. cerevisiae, Pdr1DBD-CYC8 efflux-inhibited sensitized strain, primary screen (AID 1298;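 active = RAM network inhibition above 8.4% in each of two replicates, 3 SD over the compound average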;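 note: 0% = DMSO untreated cells without growth and 100% = 10 µM 1-NA-PP1 full growth; higher means more yeast growth rescued from 5-FOA killing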); settings: S. cerevisiae cbk1-as DSE1-URA3 strain, 5-FOA growth OD615, 2 d; at 50 µM; active compounds read high

O=C(COc1ccc(Cl)cc1)Nc1nnc(-c2ccc3c(c2)CCCC3)o1
inactive: growth inhibition [1] -12.6% | growth inhibition [2] -12.9% | viability increase [3] -1.94% | viability [4] 101% | viability [5] 96.5% | inhibition [6] 3.45% | RAM network inhibition [7] 1.21%

CCC(=O)N1c2ccccc2NC2=C(C(=O)CC(c3ccco3)C2)C1c1ccco1 (stereo not drawn)
inactive: growth inhibition [1] -7.69% | growth inhibition [2] 7.1% | viability increase [3] -1.65% | viability [4] 92.4% | viability [5] 92.4% | inhibition [6] 0.915% | RAM network inhibition [7] -0.58%

CCCCOC(=O)Nc1ccccc1C(N)=O
inactive: growth inhibition [1] -16.1% | growth inhibition [2] -13% | viability increase [3] 0.35% | viability [4] 95.3% | viability [5] 102% | inhibition [6] 1.07% | RAM network inhibition [7] 1.72%

CC(=O)c1ccc(NC(=O)CSc2nnc(Cc3cccn3C)n2-c2ccc(F)cc2)cc1
inactive: growth inhibition [1] 0.105% | growth inhibition [2] 12.5% | viability increase [3] -2.21% | viability [4] 98% | viability [5] 94.3% | inhibition [6] 0.005% | RAM network inhibition [7] 5.1%

O=P(c1ccccc1)(c1ccccc1)C1CCCO1 (stereo not drawn)
inactive: growth inhibition [1] -10.8% | growth inhibition [2] 8.75% | viability increase [3] 1.36% | viability [4] 97.7% | viability [5] 91.7% | inhibition [6] 2.44% | RAM network inhibition [7] 0.92%

Nc1cccc(-n2nncc2-c2ccc(Cl)cc2)c1
inactive: growth inhibition [1] -6.67% | growth inhibition [2] -5.47% | viability increase [3] -1.43% | viability [4] 99.3% | viability [5] 91.8% | inhibition [6] 1.98% | RAM network inhibition [7] 3.64%

CCOC(=O)C1CCN(C(=O)CN(c2ccc(OC)cc2)S(=O)(=O)c2c(C)noc2C)CC1
inactive: growth inhibition [1] -7.19% | growth inhibition [2] -5.5% | viability increase [3] -2.59% | viability [4] 98.5% | viability [5] 96.7% | inhibition [6] 2.41% | RAM network inhibition [7] 3.41%

CC(=O)Nn1cc2c(c1-c1ccccc1)c(=O)n(C)c(=O)n2C
inactive: growth inhibition [1] -10% | growth inhibition [2] -3.13% | viability increase [3] 1.16% | viability [4] 93% | viability [5] 87.2% | inhibition [6] 1.5% | RAM network inhibition [7] 3.01%

O=C(Nc1nnc(-c2ccccc2)s1)c1ccc(Cl)c(S(=O)(=O)N2CCOCC2)c1
inactive: growth inhibition [1] -16.8% | growth inhibition [2] -5.79% | viability increase [3] -1.65% | viability [4] 100% | viability [5] 96.2% | inhibition [6] 2.61% | RAM network inhibition [7] 1.72%

Cc1ccccc1N1C(=O)c2cccc3c(N(C)CCO)ccc(c23)C1=O
inactive: growth inhibition [1] 5.99% | growth inhibition [2] -6.49% | viability increase [3] -3.91% | viability [4] 104% | viability [5] 90.4% | inhibition [6] 2.26% | RAM network inhibition [7] 2.12%

CCN(CC)CCCNC(=O)c1cc2c(=O)n(C)c3ccccc3c2n1C
inactive: growth inhibition [1] -6.05% | growth inhibition [2] -3.57% | viability increase [3] -6.34% | viability [4] 55.8% | viability [5] 58.4% | inhibition [6] -0.125% | RAM network inhibition [7] 2.21%

[O-]/[N+](=C\c1ccc(OC(F)F)cc1)c1ccccc1
inactive: growth inhibition [1] -1.07% | growth inhibition [2] 2.88% | viability increase [3] -5.13% | viability [4] 88.1% | viability [5] 93.7% | inhibition [6] 1.19% | RAM network inhibition [7] 1.08%

Cc1occc1C(=O)NCc1cccs1
inactive: growth inhibition [1] -6.07% | growth inhibition [2] -2.95% | viability increase [3] -1.27% | viability [4] 91% | viability [5] 95.9% | inhibition [6] 0.455% | RAM network inhibition [7] -0.16%

COC(=O)/C=C/S(=O)(=O)c1ccc(NC(C)=O)cc1
inactive: growth inhibition [1] -15.3% | growth inhibition [2] 0.685% | viability increase [3] -8.44% | viability [4] 88.3% | viability [5] 85.4% | inhibition [6] 0.565% | RAM network inhibition [7] 7.25%

CN(C)CCNC(=O)c1cc2cc(Br)ccc2oc1=O
inactive: growth inhibition [1] -22.2% | growth inhibition [2] -8.59% | viability increase [3] -2.26% | viability [4] 81.6% | viability [5] 84.5% | inhibition [6] 0.755% | RAM network inhibition [7] 2.26%

Cc1ccc(CN2CCN(CC(=O)N3CCC(C(N)=O)CC3)C2=O)cc1
inactive: growth inhibition [1] 0.425% | growth inhibition [2] 1.62% | viability increase [3] -0.17% | viability [4] 105% | viability [5] 101% | inhibition [6] 2.1% | RAM network inhibition [7] 3.53%

COc1ccccc1C1NC(=O)NC(C)=C1C(=O)Nc1cccc(C)c1C (stereo not drawn)
inactive: growth inhibition [1] -5.33% | growth inhibition [2] -10.3% | viability increase [3] -1.32% | viability [4] 105% | viability [5] 102% | inhibition [6] 0.77% | RAM network inhibition [7] -1.38%

COc1ccccc1S(=O)(=O)Cc1ccc(C(=O)N2CCCC2)o1
inactive: growth inhibition [1] -3.58% | growth inhibition [2] -4.36% | viability increase [3] -1.51% | viability [4] 108% | viability [5] 101% | inhibition [6] 0.935% | RAM network inhibition [7] 0.94%

CC(=O)Nc1ccc(S(=O)(=O)N2CCN(CCC#N)CC2)cc1
inactive: growth inhibition [1] -4.55% | growth inhibition [2] 6.44% | viability increase [3] 0.85% | viability [4] 111% | viability [5] 97.1% | inhibition [6] 1.86% | RAM network inhibition [7] 0.19%

CCc1ccccc1S(=O)(=O)Cc1ccc(C(=O)N2CCN(c3ccccn3)CC2)o1
inactive: growth inhibition [1] -8.76% | growth inhibition [2] -27% | viability increase [3] -3.28% | viability [4] 84.1% | viability [5] 78% | inhibition [6] 1.54% | RAM network inhibition [7] 2.4%

COc1ccc(NC(=O)NCCN2CCN(c3cccc(Cl)c3)CC2)cc1
inactive: growth inhibition [1] 1.49% | growth inhibition [2] -5.71% | viability increase [3] -1.77% | viability [4] 76.9% | viability [5] 71.9% | inhibition [6] 0.88% | RAM network inhibition [7] 3.82%

O=C(Oc1cccnc1)c1cccc(Cl)c1
inactive: growth inhibition [1] 6.51% | growth inhibition [2] 20.1% | viability increase [3] -0.55% | viability [4] 101% | viability [5] 97.5% | inhibition [6] 0.79% | RAM network inhibition [7] -2.15%

Cc1nc(CC(=O)c2c(C)cc(O)cc2O)cs1
inactive: growth inhibition [1] -12.2% | growth inhibition [2] 1.06% | viability increase [3] 2.92% | viability [4] 90.5% | viability [5] 95.9% | inhibition [6] -0.335% | RAM network inhibition [7] 1.48%

CCCCSc1nc2c(cnn2-c2ccc(C)c(C)c2)c(=O)[nH]1
inactive: growth inhibition [1] -3.77% | growth inhibition [2] 8.57% | viability increase [3] -6.91% | viability [4] 59.1% | viability [5] 59.5% | inhibition [6] 1.05% | RAM network inhibition [7] 5.36%
